Test results published in ChEMBL document CHEMBL3351599, “Extending the N-linked aminopiperidine class to the mycobacterial gyrase domain: pharmacophore mapping from known antibacterial leads” (Eur J Med Chem, 2014).
Converted amounts (≈) assume the structure as drawn.

Experiments:
[1] = tested on: Mycobacterium tuberculosis; test: (§1) Inhibition of Mycobacterium tuberculosis GyrA/GyrB using relaxed pBR322 as substrate after 30 mins by DNA supercoiling assay
[2] = as §1
[3] = Selectivity index, ratio of CC50 for mouse RAW264.7 cells to MIC for Mycobacterium tuberculosis H37Rv; format: toxicity; conditions: read-out: Selectivity Index
Summary of the method: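 Ratio of CC50 to MABA MIC against H37Rv. […] MTT was added 4 h before the end, formazan was dissolved in DMSO and absorbance read at 560 nm. Each concentration was run in triplicate.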

[4] = tested on: Mycobacterium tuberculosis; test: Inhibition of Mycobacterium tuberculosis GyrA/GyrB using relaxed pBR322 as substrate at 0.97 uM after 30 mins by DNA supercoiling assay
Summary of the method: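 Gyrase supercoiling reaction: GyrA/GyrB heterotetramer (1 U), relaxed pBR322, 1 mM ATP, HEPES-KOH pH 7.9 buffer, 30 min at 37 °C. Compounds were tested in a series of 250, 62.5, 15.6, 3.9 and 0.97. Products were resolved on 1% agarose with ethidium staining, and inhibition was quantified relative to control.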

[5] = tested on: Mycobacterium tuberculosis; test: Antimycobacterial activity against Mycobacterium tuberculosis H37Rv after 7 days by microplate alamar blue assay; format: functional; conditions: 168 h
Summary of the method: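 M. tuberculosis H37Rv inoculum taken from fresh LJ medium, resuspended in 7H9-S (7H9 broth, 0.1% casitone, 0.5% glycerol, OADC), adjusted to McFarland No. 1 and diluted 1:20. Two-fold serial dilutions were tested over a range of 25 to 0.78. Plates were incubated 7 days at 37 °C, then alamar blue was added and incubated overnight. Blue-to-pink colour change read as growth; MIC determined.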

[6] = Cytotoxicity against mouse RAW264.7 cells at 100 uM after 48 hrs by MTT assay; format: cell-based; conditions: read-out: INH
Summary of the method: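 Cells seeded at 5 × 10⁵ per well with test compound at a range of concentrations. Incubated 48 h at 37 °C under 5% CO₂/[…]. MTT reagent (10 mg mL⁻¹ stock) added about 4 h before the end. Plate centrifuged, supernatant removed and formazan dissolved in DMSO. Absorbance read at 560 nm against a blank. Triplicate wells per concentration.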

SMILES | inhibition [1] | IC50 [2] [nM] | selectivity ratio [3] | inhibition [4] [%] | MIC [5] [µM] | cytotoxicity at 48 h, 100 µM [6] [%]
COc1cnc2ccc(=O)n(CCN3CCC(NC(=O)Nc4ccc(F)cc4)CC3)c2c1 | Dose-dependent effect | 78 | > 161 | > 82 | 0.62 (≈ 0.272 µg/mL) | 31.5
COc1cnc2ccc(=O)n(CCN3CCC(NC(=S)Nc4ccc([N+](=O)[O-])cc4)CC3)c2c1 | – | 3900 | > 15.5 | > 77 | 6.46 (≈ 3.12 µg/mL) | 35.8
